Among the data in ChEMBL document CHEMBL1158120, “Cytotoxic oxygenated triterpenoid saponins from Symplocos chinensis” (J Nat Prod, 2006) are IC50 values, retold here.

What all share (type): functional, cell-based
One test has as its system HCT-8. In words: Cytotoxicity against human HCT8 cells by MTT assay. Summed up:
(§1)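 MTT read-out of tumour-cell viability. IC50 values in µM are reported as means of three independent experiments.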
In general terms: Tetrazolium dyes change colour on reduction, which living cells bring about.

Another test deals with Bel-7402. In words: Cytotoxicity against human Bel-7402 cells by MTT assay. Summed up:
as §1

In another test the test system is BGC-823. In words: Cytotoxicity against human BGC-823 cells by MTT assay. Summed up:
as §1

A further test has as its system A549. In words: Cytotoxicity against human A549 cells by MTT assay. An outline of the steps: as §1
In another test the test system is A2780. In words: Cytotoxicity against human A2780 cells by MTT assay. An outline of the steps: as §1

For orientation: IC50 means the concentration that gives 50% inhibition. `CCCCOC(=O)[C@H]1O[C@@H](O[C@H]2CC[C@]3(C)[C@H]4CC=C5[C@@H]6CC(C)(C)C[C@H](OC(=O)/C=C(/C)CCC=C(C)C)[C@]6(CO)[C@H](O)[C@H](O)[C@@]5(C)[C@]4(C)CC[C@H]3C2(C)C)[C@H](O[C@@H]2O[C@H](CO)[C@@H](O)[C@H](O)[C@H]2O)[C@@H](O)[C@@H]1O[C@@H]1O[C@@H](CO)[C@H](O)[C@H]1O` [SYMPLOCOSOSIDE F]: the IC50 in the test on HCT-8 is 4 µM; in the test on Bel-7402, above 10000 nM; with BGC-823, above 10 µM; with A549 it was above 10 µM; in the test with A2780, above 10000 nM.
Turning to `CCCCOC(=O)[C@H]1O[C@@H](O[C@H]2CC[C@]3(C)[C@H]4CC=C5[C@@H]6CC(C)(C)[C@@H](OC(=O)/C=C(\C)CCC=C(C)C)[C@H](OC(=O)C(C)CC)[C@]6(CO)[C@H](O)[C@H](O)[C@@]5(C)[C@]4(C)CC[C@H]3C2(C)C)[C@H](O[C@@H]2O[C@H](CO)[C@@H](O)[C@H](O)[C@H]2O)[C@@H](O)[C@@H]1O[C@@H]1O[C@@H](CO)[C@H](O)[C@H]1O` (some centres undefined) [SYMPLOCOSOSIDE D], the IC50 in the test with HCT-8 was above 10 µM; with Bel-7402, 1890 nM; in the test on BGC-823, above 10 µM; in the test with A549, above 10 µM; in the test on A2780 it was 1740 nM.
For the molecule `CC(=O)O[C@@H]1[C@@H](O[C@@H]2O[C@H](CO)[C@@H](O)[C@H](O)[C@H]2O)[C@H](O[C@H]2CC[C@]3(C)[C@H]4CC=C5[C@@H]6CC(C)(C)[C@@H](OC(=O)/C=C(/C)CCC=C(C)C)[C@H](OC(=O)c7ccccc7)[C@]6(CO)[C@H](O)[C@H](O)[C@@]5(C)[C@]4(C)CC[C@H]3C2(C)C)O[C@H](C(=O)O)[C@H]1O[C@@H]1O[C@@H](CO)[C@H](O)[C@H]1O` [SYMPLOCOSOSIDE J], the IC50 was determined as 2.1 µM with HCT-8; 1700 nM with Bel-7402; 1.8 µM in the test with BGC-823; 3 µM in the test on A549; 1400 nM in the test on A2780.
For `CCC(C)C(=O)O[C@H]1[C@H](OC(=O)c2ccccc2)C(C)(C)C[C@H]2C3=CC[C@@H]4[C@@]5(C)CC[C@H](O[C@@H]6O[C@H](C(=O)O)[C@@H](O[C@@H]7O[C@@H](CO)[C@H](O)[C@H]7O)[C@H](OC(C)=O)[C@H]6O[C@@H]6O[C@H](CO)[C@@H](O)[C@H](O)[C@H]6O)C(C)(C)[C@@H]5CC[C@@]4(C)[C@]3(C)[C@@H](O)[C@@H](O)[C@]21CO` (some centres undefined) [SYMPLOCOSOSIDE P], the IC50 in the test on HCT-8 was above 10 µM; in the test with Bel-7402, above 10000 nM; in the test with BGC-823, above 10 µM; in the test on A549, above 10 µM; in the test with A2780, 3300 nM.
As for `CCCCOC(=O)[C@H]1O[C@@H](O[C@H]2CC[C@]3(C)[C@H]4CC=C5[C@@H]6CC(C)(C)[C@@H](OC(=O)/C=C(/C)CCC=C(C)C)[C@H](OC(=O)C(C)CC)[C@]6(CO)[C@H](O)[C@H](O)[C@@]5(C)[C@]4(C)CC[C@H]3C2(C)C)[C@H](O[C@@H]2O[C@H](CO)[C@@H](O)[C@H](O)[C@H]2O)[C@@H](O)[C@@H]1O[C@@H]1O[C@@H](CO)[C@H](O)[C@H]1O` (some centres undefined) [SYMPLOCOSOSIDE C], the IC50 was 2.9 µM in the test on HCT-8; 1500 nM with Bel-7402; 4.3 µM with BGC-823; above 10 µM in the test with A549; 1300 nM in the test on A2780.
`CCC(C)C(=O)O[C@H]1[C@H](OC(=O)/C=C/c2ccccc2)C(C)(C)C[C@H]2C3=CC[C@@H]4[C@@]5(C)CC[C@H](O[C@@H]6O[C@H](CO)[C@@H](O[C@@H]7O[C@@H](CO)[C@H](O)[C@H]7O)[C@H](OC(C)=O)[C@H]6O[C@@H]6O[C@H](CO)[C@@H](O)[C@H](O)[C@H]6O)C(C)(C)[C@@H]5CC[C@@]4(C)[C@]3(C)[C@@H](O)[C@@H](O)[C@]21CO` (some centres undefined) [SYMPLOCOSOSIDE Y]: the IC50 with HCT-8 is above 10 µM; in the test on Bel-7402, above 10000 nM; with BGC-823, above 10 µM; with A549, above 10 µM; in the test with A2780, 3400 nM.
As for `CCC(C)C(=O)O[C@H]1[C@H](OC(=O)/C=C(/C)CCC=C(C)C)C(C)(C)C[C@H]2C3=CC[C@@H]4[C@@]5(C)CC[C@H](O[C@@H]6O[C@H](C(=O)O)[C@@H](O)[C@H](O)[C@H]6O[C@@H]6O[C@H](CO)[C@@H](O)[C@H](O)[C@H]6O)C(C)(C)[C@@H]5CC[C@@]4(C)[C@]3(C)[C@@H](O)[C@@H](O)[C@]21CO` (some centres undefined) [SYMPLOCOSOSIDE R], the IC50 with HCT-8 is 4.4 µM; in the test on Bel-7402, 4100 nM; with BGC-823 it was above 10 µM; with A549 it was above 10 µM; in the test with A2780 it was 1900 nM.
With `CCOC(=O)[C@H]1O[C@@H](O[C@H]2CC[C@]3(C)[C@H]4CC=C5[C@@H]6CC(C)(C)[C@@H](OC(=O)/C=C(/C)CCC=C(C)C)[C@H](OC(=O)C(C)CC)[C@]6(CO)[C@H](O)[C@H](O)[C@@]5(C)[C@]4(C)CC[C@H]3C2(C)C)[C@H](O[C@@H]2O[C@H](CO)[C@@H](O)[C@H](O)[C@H]2O)[C@@H](O)[C@@H]1O[C@@H]1O[C@@H](CO)[C@H](O)[C@H]1O` (some centres undefined) [SYMPLOCOSOSIDE Q], the IC50 is above 10 µM with HCT-8; above 10000 nM in the test with Bel-7402; above 10 µM in the test on BGC-823; above 10 µM in the test with A549; 5500 nM with A2780.
Regarding `CCC(C)C(=O)O[C@H]1[C@H](OC(=O)/C=C(/C)CCC=C(C)C)C(C)(C)C[C@H]2C3=CC[C@@H]4[C@@]5(C)CC[C@H](O[C@@H]6O[C@H](C(=O)O)[C@@H](O[C@@H]7O[C@@H](CO)[C@H](O)[C@H]7O)[C@H](OC(C)=O)[C@H]6O[C@@H]6O[C@H](CO)[C@@H](O)[C@H](O)[C@H]6O)C(C)(C)[C@@H]5CC[C@@]4(C)[C@]3(C)[C@@H](O)[C@@H](O)[C@]21CO` (some centres undefined) [SYMPLOCOSOSIDE G], the IC50 in the test on HCT-8 stood at 2 µM; in the test with Bel-7402, 1800 nM; with BGC-823, 1.9 µM; in the test on A549, 2.1 µM; in the test on A2780 it was 1400 nM.
With `CCC(C)C(=O)O[C@H]1[C@H](OC(=O)/C=C/c2ccccc2)C(C)(C)C[C@H]2C3=CC[C@@H]4[C@@]5(C)CC[C@H](O[C@@H]6O[C@H](CO)[C@@H](O[C@@H]7O[C@@H](CO)[C@H](O)[C@H]7O)[C@H](O)[C@H]6O[C@@H]6O[C@H](CO)[C@@H](O)[C@H](O)[C@H]6O)C(C)(C)[C@@H]5CC[C@@]4(C)[C@]3(C)[C@@H](O)[C@@H](O)[C@]21CO` (some centres undefined) [SYMPLOCOSOSIDE X], the IC50 is 1.7 µM in the test with HCT-8; 1800 nM in the test with Bel-7402; above 10 µM in the test with BGC-823; 2.1 µM in the test on A549; 1600 nM in the test on A2780.
For the molecule `CC1(C)C[C@H]2C3=CC[C@@H]4[C@@]5(C)CC[C@H](O)C(C)(C)[C@@H]5CC[C@@]4(C)[C@]3(C)[C@@H](O)[C@@H](O)[C@@]2(CO)[C@@H](O)[C@@H]1O` [R1-barrigenol], the IC50 is above 10 µM with HCT-8; above 10000 nM in the test on Bel-7402; above 10 µM in the test with BGC-823; above 10 µM in the test with A549; above 10000 nM in the test with A2780.
In the case of `CC(C)=CCC/C(C)=C\C(=O)O[C@H]1[C@H](OC(=O)C(C)C)[C@]2(CO)[C@H](O)[C@H](O)[C@]3(C)C(=CC[C@@H]4[C@@]5(C)CC[C@H](O)C(C)(C)[C@@H]5CC[C@]43C)[C@@H]2CC1(C)C`, the IC50 was above 10 µM in the test on HCT-8; above 10000 nM in the test on Bel-7402; above 10 µM with BGC-823; above 10 µM in the test on A549; above 10000 nM with A2780.
As to `CC1(C)C[C@H](O)[C@]2(CO)[C@H](O)[C@H](O)[C@]3(C)C(=CC[C@@H]4[C@@]5(C)CC[C@H](O)C(C)(C)[C@@H]5CC[C@]43C)[C@@H]2C1`, the IC50 with HCT-8 was above 10 µM; in the test with Bel-7402, above 10000 nM; in the test with BGC-823, above 10 µM; in the test on A549, above 10 µM; in the test with A2780, above 10000 nM.
As to `CC(C)=CCC/C(C)=C\C(=O)O[C@H]1CC(C)(C)C[C@H]2C3=CC[C@@H]4[C@@]5(C)CC[C@H](O)C(C)(C)[C@@H]5CC[C@@]4(C)[C@]3(C)[C@@H](O)[C@@H](O)[C@@]12CO`, the IC50 was above 10 µM in the test with HCT-8; above 10000 nM in the test with Bel-7402; above 10 µM with BGC-823; above 10 µM with A549; above 10000 nM with A2780.
Take `CCCCOC(=O)[C@H]1O[C@@H](O[C@H]2CC[C@]3(C)[C@H]4CC=C5[C@@H]6CC(C)(C)[C@@H](OC(=O)/C=C/c7ccccc7)[C@H](OC(=O)C(C)CC)[C@]6(CO)[C@H](O)[C@H](O)[C@@]5(C)[C@]4(C)CC[C@H]3C2(C)C)[C@H](O[C@@H]2O[C@H](CO)[C@@H](O)[C@H](O)[C@H]2O)[C@@H](O)[C@@H]1O[C@@H]1O[C@@H](CO)[C@H](O)[C@H]1O` (some centres undefined) [SYMPLOCOSOSIDE E]: the IC50 in the test with HCT-8 is above 10 µM; with Bel-7402, 1700 nM; with BGC-823 it was above 10 µM; in the test on A549, above 10 µM; in the test with A2780 it was 1700 nM.
For `CC(=O)O[C@@H]1[C@@H](O[C@@H]2O[C@H](CO)[C@@H](O)[C@H](O)[C@H]2O)[C@H](O[C@H]2CC[C@]3(C)[C@H]4CC=C5[C@@H]6CC(C)(C)C[C@H](OC(=O)/C=C(/C)CCC=C(C)C)[C@]6(CO)[C@H](O)[C@H](O)[C@@]5(C)[C@]4(C)CC[C@H]3C2(C)C)O[C@H](C(=O)O)[C@H]1O[C@@H]1O[C@@H](CO)[C@H](O)[C@H]1O` [SYMPLOCOSOSIDE O], the IC50 in the test with HCT-8 is 1.7 µM; in the test on Bel-7402, 2400 nM; in the test on BGC-823 it was above 10 µM; in the test on A549 it was above 10 µM; with A2780, above 10000 nM.
For the molecule `COc1cccc2c1C(=O)c1c(O)c3c(c(O)c1C2=O)C[C@@](O)(C(=O)CO)C[C@@H]3O[C@H]1C[C@H](N)[C@H](O)[C@H](C)O1` [DOXORUBICIN], the IC50 with HCT-8 stood at 0.8 µM; with Bel-7402 it was 1000 nM; in the test on BGC-823, 1 µM; in the test on A2780, 100 nM.
